High-throughput results: PubChem, The Scripps Research Institute Molecular Screening Center
Hits are enriched below; roughly 3.3% of the tested compounds scored in any of these assays.
HTRA1 inhibitor – HTRA1 serine protease inhibitors, primary screen, biochemical, fluorescence polarization, HTS; recombinant HTRA1, FP-rhodamine activity-based probe; inhibition, % at 5.96 µM; hit rate 0.5% among 340,000; in the data active = inhibition above about 36%;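 also: 0% = enzyme with DMSO and 100% = wells lacking enzyme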
rCAG binder – binders of r(CAG) RNA repeats, primary screen, biochemical, fluorescence; hit rate 1.3% among 370,000; inhibition, % at 3 µM; r(CAG) RNA repeat, TO-PRO-1 dye displacement fluorescence;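 active = inhibition above the plate cutoff, the mean of all test compounds on that plate plus 3 SD, cut at about 35% in these data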;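 also: 0% = DMSO alone and 100% = 100 µM mitoxantrone as full dye displacement; higher means more dye released from RNA so lower well fluorescence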
SIAE inh – human SIAE inhibitors, primary screen, biochemical, fluorescence polarization, FP-Rh probe, 1536-well HTS | hit rate 0.69% among 370,000 | AID 1053197, 2014 | Sialate O-acetylesterase (Homo sapiens), Q9HAT2 | inhibition, % at 9.66 µM | SIAE FP-Rh probe binding;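 active = inhibition above a cutoff: mean of compounds within the control limits plus 3 SD of those, cut at about 17% in these data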;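 also: 0% = plate median of compound wells and 100% = probe without SIAE protein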
PRMT1 inh – PRMT1 methyltransferase inhibitors, primary screen, biochemical, fluorescence polarization; recombinant PRMT1, activity-based probe fluorescence polarization; inhibition, % at 2.79 µM; hit rate 1.3% among 370,000; AID 652257, 2013;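 active = inhibition above about 21% made by adding two undisclosed values, limit read from the data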
Target sequence (Q99873 whole entry, looked up): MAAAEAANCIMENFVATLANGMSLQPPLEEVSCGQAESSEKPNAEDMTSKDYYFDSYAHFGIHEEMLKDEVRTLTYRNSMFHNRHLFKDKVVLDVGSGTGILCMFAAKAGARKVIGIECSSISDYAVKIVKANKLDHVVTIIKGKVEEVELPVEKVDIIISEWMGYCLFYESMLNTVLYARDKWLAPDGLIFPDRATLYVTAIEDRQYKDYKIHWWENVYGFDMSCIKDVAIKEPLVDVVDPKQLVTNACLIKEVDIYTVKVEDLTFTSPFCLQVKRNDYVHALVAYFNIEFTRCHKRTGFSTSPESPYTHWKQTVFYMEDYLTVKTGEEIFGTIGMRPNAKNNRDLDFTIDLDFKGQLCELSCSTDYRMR
mABHD4 FP – ABHD4 inhibitors, primary screen, biochemical, fluorescence polarization, mouse; (Lyso)-N-acylphosphatidylethanolamine lipase (Mus musculus), Q8VD66; hit rate 0.54% among 370,000; inhibition, % at 8.92 µM; purified mABHD4, FP-Rh probe fluorescence polarization;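 active = inhibition exceeding the mean over every tested compound plus 3 SD, cut at about 30% in these data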;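 also: 0% = plate median of compound wells and 100% = S159A mutant with DMSO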
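Test system: mABHD4 protein; Read-out basis: % inhibition; Incubation: 45 min + 60 min at 25 °C; Repeats: single replicate; Technique: fluorescence polarization with parallel and perpendicular emission, 525/598 nm; Compound: 8.92 µM, single dose; Benchmarks: full inhibition S159A mutant plus DMSO, zero as sample-well median.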
PRMT1 confirm – PRMT1 methyltransferase inhibitors, confirmation, biochemical, fluorescence polarization, triplicate; shares compounds with PRMT1 inh; recombinant His-PRMT1, activity-based probe fluorescence polarization; hit rate 42% among 3,300; inhibition, % at 2.79 µM;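 active = mean inhibition across replicates above the hit cutoff derived for the earlier primary screen, cut at about 22% in these data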
* marks the source's active call; other numbers are inactive results.

Screening CC(=O)Nc1ccc(Sc2ncnc3scc(-c4ccccc4)c23)cc1 returned HTRA1 inhibitor -15.0, rCAG binder 1.8, SIAE inh -0.4, PRMT1 inh 35.1*, mABHD4 FP -8.5 and PRMT1 confirm 37.0*.
For O=C1CCC/C(=N/NC(=O)c2sc3ccccc3c2Cl)C1 the results were HTRA1 inhibitor -13.0, rCAG binder -41.2, SIAE inh -2.9, PRMT1 inh 85.2*, mABHD4 FP 7.4 and PRMT1 confirm 8.2.
Screening CCOC(=O)c1ccc(N2C(=O)CC(SCC(=O)Nc3ccc(S(N)(=O)=O)cc3)C2=O)cc1 (stereo not drawn) returned HTRA1 inhibitor -4.8, rCAG binder 7.1, SIAE inh -5.6, PRMT1 inh 82.1*, mABHD4 FP -2.5 and PRMT1 confirm 83.0*.
`COc1ccccc1C(O)P(=O)(OCC(C)C)c1ccc(N(C)C)cc1` (stereo not drawn) gave HTRA1 inhibitor 9.4, rCAG binder -11.6, SIAE inh 1.6, PRMT1 inh -3.6 and mABHD4 FP 0.2.
O=C1C=CC(=O)N1c1ccc(O)cc1 was read as HTRA1 inhibitor 2.7, rCAG binder 12.2, SIAE inh -16.4, PRMT1 inh 89.5*, mABHD4 FP 0.6 and PRMT1 confirm 92.1*.
Screening COC(=O)[C@]12C[C@H](CC(=O)NCCC(C)C)C(=O)N(Cc3ccco3)C1=C[C@H](COCc1ccccc1)O[C@@H]2C returned rCAG binder 3.3, SIAE inh 4.3, PRMT1 inh 3.8 and mABHD4 FP 0.7.
`Cc1cccc(CCNC(=O)c2ccc3c(c2)ncn3C2CCCCC2)c1` gave rCAG binder 0.0, SIAE inh -4.0, PRMT1 inh 0.7 and mABHD4 FP -4.5.
Screening O=C(CSC1CC(=O)N(c2ccc(C(=O)O)cc2)C1=O)Nc1ccc2ccccc2c1 (stereo not drawn) returned HTRA1 inhibitor -15.2, rCAG binder 4.1, SIAE inh 6.8, PRMT1 inh 19.5 and mABHD4 FP -6.2.
`Cc1ccc(/C=N/n2c(COc3ccccc3)n[nH]c2=S)s1` gave HTRA1 inhibitor -0.3, rCAG binder 21.9, SIAE inh 10.1, PRMT1 inh 27.3*, mABHD4 FP -5.2 and PRMT1 confirm 3.6.
`Cc1cc(C)n(CCc2nc(-c3cc4ccccc4o3)cs2)n1` gave HTRA1 inhibitor -16.9, rCAG binder -1.9, SIAE inh -0.5, PRMT1 inh 1.9 and mABHD4 FP -5.8.
For Nc1ccc(Oc2ccc(N)c([N+](=O)[O-])c2)cc1[N+](=O)[O-] the results were HTRA1 inhibitor 5.0, rCAG binder 4.8, SIAE inh 2.7, PRMT1 inh 9.7 and mABHD4 FP 3.4.
Screening O=C1CSC(=S)N1/N=C/c1cccnc1 returned HTRA1 inhibitor -1.4, rCAG binder 6.2, SIAE inh 9.1, PRMT1 inh 48.0*, mABHD4 FP 11.0 and PRMT1 confirm 8.2.
`Cc1cccc(S(=O)(=O)C(C#N)c2nc3ccccc3nc2N2CCCC2)c1` (stereo not drawn) gave HTRA1 inhibitor 20.5, rCAG binder 13.2, SIAE inh -11.8, PRMT1 inh 25.2*, mABHD4 FP 7.8 and PRMT1 confirm 5.0.
For Cc1sc2ncnc(N/N=C/c3ccc(O)cc3)c2c1C the results were HTRA1 inhibitor 19.6, rCAG binder 8.5, SIAE inh -2.0, PRMT1 inh -5.7 and mABHD4 FP 17.8.
O=C(COc1cccc2ccccc12)N1c2ccccc2CCc2ccccc21 was read as HTRA1 inhibitor -63.2, rCAG binder 1.7, SIAE inh -9.5, PRMT1 inh 2.6 and mABHD4 FP -30.6.
For CC(=O)Nc1ccc2sn(-c3ccccc3)c(=O)c2c1 the results were HTRA1 inhibitor -5.2, rCAG binder 3.9, SIAE inh 4.9, PRMT1 inh 76.8*, mABHD4 FP 3.3 and PRMT1 confirm 89.5*.
`CCOC(=O)C(Sc1nn(C)c(=S)s1)C(C)=O` (stereo not drawn) gave HTRA1 inhibitor 3.6, rCAG binder 5.1, SIAE inh -1.4, PRMT1 inh 36.3*, mABHD4 FP 0.2 and PRMT1 confirm 1.3.
Screening Cc1nc2cc(C(=O)N3CCN(C(=O)C(C)(C)C)CC3)ccc2n1C1CCCC1 returned rCAG binder -0.8, SIAE inh 5.2, PRMT1 inh 5.2 and mABHD4 FP 3.8.
For CCOC(=O)c1[nH]c2ccc(C)cc2c1NC(=O)CN1CCCCC1 the results were HTRA1 inhibitor -1.2, rCAG binder -2.3, SIAE inh 2.2, PRMT1 inh 0.4 and mABHD4 FP 0.6.
Screening COC(=O)c1ccccc1NC(=O)N1CSC[C@H]1C(=O)OC returned HTRA1 inhibitor 0.5, rCAG binder -0.1, SIAE inh -3.2, PRMT1 inh 30.3*, mABHD4 FP 5.3 and PRMT1 confirm 47.6*.
N#Cc1ccccc1NC(=O)CSC1=Nc2ccccc2C2CC=NN12 (stereo not drawn) was read as HTRA1 inhibitor -5.0, rCAG binder 6.2, SIAE inh 0.3, PRMT1 inh 25.3*, mABHD4 FP 1.7 and PRMT1 confirm 55.8*.
`NC(=O)C1CCN(C2CC(=O)N(c3ccc(F)c(Cl)c3)C2=O)CC1` (stereo not drawn) gave HTRA1 inhibitor 2.9, rCAG binder -1.2, SIAE inh -3.8, PRMT1 inh 29.9*, mABHD4 FP 5.6 and PRMT1 confirm 9.2.
`O=C(/C=C/c1ccco1)NCC1COc2ccccc2O1` (stereo not drawn) gave HTRA1 inhibitor -4.0, rCAG binder 9.0, SIAE inh -9.5, PRMT1 inh 32.7*, mABHD4 FP -7.9 and PRMT1 confirm 16.0.
Screening CN(C)c1ccc(S(=O)(=O)NCC(=O)NCc2ccccc2)cc1[N+](=O)[O-] returned HTRA1 inhibitor 2.5, rCAG binder 3.9, SIAE inh -1.3, PRMT1 inh 26.5*, mABHD4 FP 2.5 and PRMT1 confirm 26.2*.
Screening CCOC(=O)C(=CNc1nc(-c2ccccc2)c(C(=O)Nc2ccc(-c3ccccc3)cc2)s1)C(=O)OCC returned HTRA1 inhibitor -0.5, rCAG binder 5.4, SIAE inh -4.4, PRMT1 inh 1.6 and mABHD4 FP 3.1.
